Our source for the IC50, inhibition in vivo and QH values is ChEMBL document CHEMBL1138477, “8-(4-Methoxyphenyl)pyrazolo[1,5-a]-1,3,5-triazines: selective and centrally active corticotropin-releasing factor receptor-1 (CRF1) antagonists” (J Med Chem, 2009).

Molecules are shown by their SMILES.

For data set [1], the target named is T1, Alpha-2C adrenergic receptor (Homo sapiens, UniProt P18825).
T1 sequence (P18825 whole entry): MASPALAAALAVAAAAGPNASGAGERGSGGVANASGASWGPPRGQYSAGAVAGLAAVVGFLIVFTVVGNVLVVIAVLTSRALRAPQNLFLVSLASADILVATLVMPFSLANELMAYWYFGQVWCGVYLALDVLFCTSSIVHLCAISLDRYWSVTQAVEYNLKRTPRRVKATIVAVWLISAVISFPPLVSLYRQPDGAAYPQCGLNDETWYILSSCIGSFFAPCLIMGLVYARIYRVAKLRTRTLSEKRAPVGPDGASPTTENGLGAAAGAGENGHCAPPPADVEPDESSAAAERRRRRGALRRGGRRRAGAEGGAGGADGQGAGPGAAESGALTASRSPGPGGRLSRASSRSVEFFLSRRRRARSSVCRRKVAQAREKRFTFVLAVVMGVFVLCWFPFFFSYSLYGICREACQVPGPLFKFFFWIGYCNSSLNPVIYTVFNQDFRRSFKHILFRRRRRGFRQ
Briefly: Binding affinity to adrenergic alpha2c receptor.

The test system of data set [2] is Canis familiaris. The data set is described as follows: Ex vivo displacement of [125I]Tyr0-ovine CRF from CRF1 receptor in dog at 5 mg/kg, po measured in plasma after 2 hrs. The following applies: Canis lupus familiaris. The data set is classed as functional. An outline of the steps:
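Beagle dogs given 5 mg/kg po (free base), in Labrafil or Tween-80/0.5% methylcellulose 1:99; plasma drawn 2 and 10 h postdose, diluted 10-fold in binding buffer, and tested for inhibition of 125I-Tyr0-ovine-CRF binding to rat receptors; mean ± SD, n = 3.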
In general terms: Loss of bound radioactivity is the signal in a displacement assay; it reports binding, not function.

Data set [3] addresses T2, Corticotropin-releasing factor receptor 2 (Homo sapiens, UniProt Q13324).
T2 sequence (Q13324 whole entry): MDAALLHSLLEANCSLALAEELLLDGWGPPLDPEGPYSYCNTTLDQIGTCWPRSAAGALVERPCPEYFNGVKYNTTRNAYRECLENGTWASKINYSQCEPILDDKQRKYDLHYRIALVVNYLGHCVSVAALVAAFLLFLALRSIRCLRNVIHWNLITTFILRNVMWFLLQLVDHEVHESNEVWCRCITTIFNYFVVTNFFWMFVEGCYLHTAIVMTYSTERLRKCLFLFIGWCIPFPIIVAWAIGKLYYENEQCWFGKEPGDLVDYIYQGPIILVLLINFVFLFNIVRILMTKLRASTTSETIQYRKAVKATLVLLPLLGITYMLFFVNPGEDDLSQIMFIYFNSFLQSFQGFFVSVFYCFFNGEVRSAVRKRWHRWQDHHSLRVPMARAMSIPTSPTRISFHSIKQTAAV
The data set is described as follows: Binding affinity to human CRF2alpha receptor.

The target of data set [4] is T3, Corticotropin-releasing factor receptor 1 (Rattus norvegicus, UniProt P35353).
T3 sequence (P35353 whole entry): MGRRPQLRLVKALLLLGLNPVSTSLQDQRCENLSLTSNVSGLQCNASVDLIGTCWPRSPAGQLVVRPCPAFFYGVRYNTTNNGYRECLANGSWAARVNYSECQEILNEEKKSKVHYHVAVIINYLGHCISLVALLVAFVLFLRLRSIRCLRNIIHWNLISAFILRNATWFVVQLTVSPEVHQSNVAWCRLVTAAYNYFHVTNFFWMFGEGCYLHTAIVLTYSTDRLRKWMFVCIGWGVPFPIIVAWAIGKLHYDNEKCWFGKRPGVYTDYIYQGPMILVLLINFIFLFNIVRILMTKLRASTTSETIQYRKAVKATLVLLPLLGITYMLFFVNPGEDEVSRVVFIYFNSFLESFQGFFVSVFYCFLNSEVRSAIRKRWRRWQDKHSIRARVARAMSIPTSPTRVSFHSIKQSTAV
Briefly: Displacement of [125I]Tyr0-ovine CRF from CRF1 receptor in rat cortical membrane by gamma counting. It is filed as cell membranes. The method in brief: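 Inhibition of 125I-Tyr0-ovine-CRF binding to rat cortical membranes measured across dilutions of test drug; IC50 derived by iterative curve fitting.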

For the next data set, the target named is D(2) dopamine receptor (Homo sapiens, UniProt P14416). The data set is described as follows: Binding affinity to dopamine D2 receptor.
Sequence of D(2) dopamine receptor (P14416 whole entry): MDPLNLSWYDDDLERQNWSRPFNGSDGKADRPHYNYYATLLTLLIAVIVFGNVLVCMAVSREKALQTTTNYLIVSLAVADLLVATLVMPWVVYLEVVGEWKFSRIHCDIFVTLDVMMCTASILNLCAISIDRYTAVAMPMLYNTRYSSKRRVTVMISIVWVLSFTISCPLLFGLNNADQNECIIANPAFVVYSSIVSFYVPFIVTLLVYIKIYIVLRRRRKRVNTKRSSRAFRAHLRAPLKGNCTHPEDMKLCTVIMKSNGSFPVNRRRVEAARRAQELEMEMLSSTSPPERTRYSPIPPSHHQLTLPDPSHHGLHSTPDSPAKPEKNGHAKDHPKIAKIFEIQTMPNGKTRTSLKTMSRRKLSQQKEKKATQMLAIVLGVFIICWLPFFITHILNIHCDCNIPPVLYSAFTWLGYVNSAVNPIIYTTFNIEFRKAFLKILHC
Data set [5] deals with T4, Alpha-1A adrenergic receptor (Homo sapiens, UniProt P35348).
T4 sequence (P35348 whole entry): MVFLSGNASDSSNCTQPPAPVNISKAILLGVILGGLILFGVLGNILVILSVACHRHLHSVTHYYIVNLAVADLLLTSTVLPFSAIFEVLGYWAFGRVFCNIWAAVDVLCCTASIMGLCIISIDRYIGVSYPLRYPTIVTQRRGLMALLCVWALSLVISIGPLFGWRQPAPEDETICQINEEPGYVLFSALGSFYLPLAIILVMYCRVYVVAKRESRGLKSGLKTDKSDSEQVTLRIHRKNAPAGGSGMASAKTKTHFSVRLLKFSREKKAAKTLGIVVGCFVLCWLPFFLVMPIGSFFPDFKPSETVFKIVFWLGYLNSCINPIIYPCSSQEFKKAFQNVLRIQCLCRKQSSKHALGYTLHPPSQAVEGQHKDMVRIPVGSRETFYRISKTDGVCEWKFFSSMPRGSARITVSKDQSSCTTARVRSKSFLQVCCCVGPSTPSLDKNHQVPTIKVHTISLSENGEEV
Briefly: Binding affinity to adrenergic Alpha-1A receptor.

The target in a further data set is D(1A) dopamine receptor (Homo sapiens, UniProt P21728). Briefly: Binding affinity to dopamine D1 receptor.
Sequence of D(1A) dopamine receptor (P21728 whole entry): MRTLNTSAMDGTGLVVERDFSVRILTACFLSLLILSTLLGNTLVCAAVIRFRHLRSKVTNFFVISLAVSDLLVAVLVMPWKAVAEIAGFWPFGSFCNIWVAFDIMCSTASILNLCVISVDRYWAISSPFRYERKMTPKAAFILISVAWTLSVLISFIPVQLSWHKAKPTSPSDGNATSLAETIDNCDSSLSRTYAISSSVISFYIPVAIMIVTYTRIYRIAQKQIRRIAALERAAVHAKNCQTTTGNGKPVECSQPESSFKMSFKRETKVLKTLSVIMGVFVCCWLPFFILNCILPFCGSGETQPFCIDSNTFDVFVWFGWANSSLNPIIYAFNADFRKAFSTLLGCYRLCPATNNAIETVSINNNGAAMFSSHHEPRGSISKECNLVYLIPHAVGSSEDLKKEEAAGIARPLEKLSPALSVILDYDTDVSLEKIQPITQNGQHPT
In data set [6] the target is T5, Corticotropin-releasing factor-binding protein (Homo sapiens, UniProt P24387).
T5 sequence (P24387 whole entry): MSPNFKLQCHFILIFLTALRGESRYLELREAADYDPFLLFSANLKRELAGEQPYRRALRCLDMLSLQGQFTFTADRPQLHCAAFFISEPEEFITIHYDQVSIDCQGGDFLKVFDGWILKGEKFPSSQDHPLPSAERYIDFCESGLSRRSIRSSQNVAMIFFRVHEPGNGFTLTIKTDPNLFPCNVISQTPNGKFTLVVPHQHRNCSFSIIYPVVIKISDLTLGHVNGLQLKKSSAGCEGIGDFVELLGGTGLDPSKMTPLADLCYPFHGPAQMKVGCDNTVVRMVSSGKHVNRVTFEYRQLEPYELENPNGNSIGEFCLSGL
The data set is described as follows: Binding affinity to human recombinant CRF binding protein.

Data set [7] is described as follows: Binding affinity to N-type calcium channel.
Data set [8] concerns the target T3, Corticotropin-releasing factor receptor 1. The data set is described as follows: Antagonist activity at CRF1 receptor in rat brain homogenates assessed as inhibition of CRF-stimulted cAMP production. The data set is classed as functional, tissue-based. The method in brief: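 Rat cortical homogenate (0.8 mg original wet weight tissue) incubated 10 min at 37 °C in 100 mM Tris-HCl pH 7.4, 10 mM MgCl2, 0.4 mM EGTA, 0.1% BSA, 1 mM IBMX, creatine phosphate/phosphocreatine kinase, 100 nM ovine-CRF; started with 1 mM ATP/[32P]ATP; [32P]cAMP separated on Dowex and alumina columns, [3H]cAMP recovery marker; n = 3.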

Data set [9] is described as follows: Binding affinity to L-type calcium channel.
The nature of data set [10]: Binding affinity to serotonin receptor.
Data set [11] deals with Canis familiaris. The data set is described as follows: Hepatic blood flow in iv dosed Beagle dog. It is filed as ADME, organism-based, Canis lupus familiaris, Liver. The note with it: in vivo.

Usually IC50 stands for the concentration that inhibits the measured activity by half. The inhibition in vivo is the change of the read-out against control, counted positive when it falls. A lower inhibition in vivo goes with little suppression. Consider `CCC(CC)Nc1nc(C)nc2c(-c3cc(F)c(OC)cc3Cl)c(C)nn12`, for which the IC50 in [1] is above 1000 nM; in [3] it was above 1000 nM; in data set [4], 1 nM; at D(2) dopamine receptor, above 1000 nM; in data set [5] it was above 1000 nM; on D(1A) dopamine receptor, above 1000 nM. The IC50 in data set [6] is above 1000 nM; in data set [7], above 1000 nM; in [8] it was 36 nM; in [9], above 1000 nM; in [10] it was above 1000 nM. In the data set with Canis familiaris [2], this molecule registered an inhibition in vivo at 5 mg/kg of 97%.

For the molecule `COCCN(CCOC)c1nc(C)nc2c(-c3ccc(OC)cc3C)c(C)nn12`, the IC50 is above 1000 nM in data set [1]; above 1000 nM in data set [3]; 4.2 nM in data set [4]; above 1000 nM at D(2) dopamine receptor; above 1000 nM in [5]; above 1000 nM on D(1A) dopamine receptor. The IC50 was above 1000 nM in [6]; above 1000 nM in [7]; 66 nM in data set [8]; above 1000 nM in [9]; above 1000 nM in data set [10]. The same molecule had an inhibition in vivo at 5 mg/kg in the data set with Canis familiaris [2] of 75%. The molecule also gave a QH in the data set on Canis familiaris [11] of 1.86 L/h/kg.

Turning to `COCCN(CCOC)c1nc(C)nc2c(-c3cc(C)c(OC)cc3C)c(C)nn12`, the IC50 was above 1000 nM in [1]; above 1000 nM in [3]; 1.98 nM in [4]; above 1000 nM on D(2) dopamine receptor; above 1000 nM in data set [5]; above 1000 nM at D(1A) dopamine receptor. Moreover, the IC50 in data set [6] was above 1000 nM; in data set [7] it was above 1000 nM; in data set [8], 38 nM; in [9] it was above 1000 nM; in data set [10] it was above 1000 nM. Moreover, the inhibition in vivo at 5 mg/kg in the data set on Canis familiaris [2] worked out at 84%. This molecule yielded a QH in the data set on Canis familiaris [11] of 1.86 L/h/kg.

On to `CC[C@@H](C)Nc1nc(C)nc2c(-c3c(C)cc(OC)cc3OC)c(C)nn12`, for which the IC50 was above 1000 nM in data set [1]; above 1000 nM in data set [3]; 4.4 nM in data set [4]; above 1000 nM on D(2) dopamine receptor; above 1000 nM in [5]; above 1000 nM at D(1A) dopamine receptor. The IC50 was above 1000 nM in data set [6]; above 1000 nM in data set [7]; 110 nM in data set [8]; above 1000 nM in data set [9]; above 1000 nM in [10]. In addition, in the data set with Canis familiaris [2], at 5 mg/kg the inhibition in vivo was 72%. The molecule also returned a QH in the data set with Canis familiaris [11] of 1.86 L/h/kg.
